Source: article PMC5929363 (Radiology, 2017)

Legend:
[1] = system: BDL rat model of liver fibrosis; test: Molecular MR imaging of liver fibrosis, BDL rat model, 1.5 T; type: in vivo; details: for ΔCNR at 15 minutes post CM-101 / Area under the ΔCNR curve (AUC), liver vs muscle: 1.5 T
Outline: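 Male CD rats underwent common bile duct ligation or sham surgery and were imaged at day 19. Imaging at 1.5 T under 1–2% isoflurane used respiratory-gated 3D inversion-recovery FLASH (TI 250 ms, TE 2.44 ms, effective TR ~1000 ms), before and up to 30 min after i.v. 10 μmol/kg. ΔCNR was liver-minus-muscle SNR, giving AUC and ΔCNR at the maximal diseased–control difference time. R1 maps (TI 50–1000 ms) were acquired pre and 30 min post and fitted voxelwise. Analysis was blinded.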

Gd elimination route = type: in vivo; details: rat, 24-hour collection period, % of the Gd recovered
[2] = Gd blood plasma clearance in rats; type: in vivo; details: rat, after 10 μmol/kg i.v., exponential decay fit, n=4/time point
Outline: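 After i.v. probe injection, rat blood plasma sampled over 2 h (n = 4 per time point). Gadolinium quantified by HPLC/ICP-MS. Plasma concentration–time data fitted to exponential decay to give clearance half-life.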

[3] = Gd biodistribution in ex vivo rat tissue by ICP-MS
Outline: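 Rats dosed i.v. with 10 μmol/kg probe. Tissues harvested ex vivo 1 and 14 days post-injection. Gadolinium measured by ICP-MS and expressed as % injected dose per gram of tissue.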

[4] = system: CCl4 mouse model of liver fibrosis; test: Molecular MR imaging of liver fibrosis, CCl4 mouse model, 7.0 T; type: in vivo
Outline: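 C57BL6 mice received i.p. CCl4 0.4 μL/g (1:5 in olive oil) twice weekly for 10 weeks; controls received olive oil. Mice were imaged at baseline and 1 week after the last dose at 7.0 T under 1–2% isoflurane, using ungated T1-weighted RARE (TE 4.5 ms, factor 8, TR 600 ms) before and up to 30 min after i.v. 10 μmol/kg. Liver–muscle ΔCNR was analysed as AUC and at the time of maximal difference between fitted exponential curves. Analysis was blinded.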

[5] = In vivo plasma stability/metabolites by HPLC-ICP-MS; design: species or system rat; details: HPLC-ICP-MS of blood plasma
Outline: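 Rat plasma sampled over 2 h after i.v. probe injection. HPLC/ICP-MS separated intact probe from any metabolites. Intact probe expressed as percentage of circulating gadolinium at each time point.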

[6] = sham rats, n=11, 10 μmol/kg i.v.
[7] = baseline mice, n=11, 10 μmol/kg i.v.

## CC(C)C[C@H](NC(=O)[C@@H]1CSSC[C@H](NC(=O)[C@H](Cc2c[nH]cn2)NC(=O)[C@H](Cc2c[nH]c3ccccc23)NC(=O)[C@H](CCCCNC(=O)CCC(C(=O)O)N2CCN(CC(=O)O)CCN(CC(=O)O)CCN(CC(=O)O)CC2)NC(=O)CNC(=O)CCC(C(=O)O)N2CCN(CC(=O)O)CCN(CC(=O)O)CCN(CC(=O)O)CC2)C(=O)N[C@@H]([C@@H](C)O)C(=O)N[C@@H]([C@@H](C)O)C(=O)N[C@@H](CCCCNC(=O)CCC(C(=O)O)N2CCN(CC(=O)O)CCN(CC(=O)O)CCN(CC(=O)O)CC2)C(=O)N[C@@H](Cc2ccccc2)C(=O)N2CCC[C@H]2C(=O)N[C@@H](Cc2c[nH]cn2)C(=O)N[C@@H](Cc2c[nH]cn2)C(=O)N[C@@H](Cc2ccc(O)cc2)C(=O)N1)C(=O)N[C@@H](Cc1ccc(O)cc1)C(=O)N[C@@H](Cc1ccc(-c2ccccc2)cc1)C(N)=O (stereo partly drawn) [CM-101]
[1]; BDL rats, n=8, 10 μmol/kg i.v.
  ΔCNR at 15 minutes post CM-101: 13.6±3.2
[1]; BDL rats, n=8, 1.5 T
  Change in liver R1 relaxation rate (ΔR1) 30 minutes post CM-101 injection: 0.50 ± 0.23 s⁻¹
[1]; BDL rats, n=8, 19 days post procedure, 10 μmol/kg i.v.
  Area under the ΔCNR curve (AUC), liver vs muscle: 73.1±17.1
[1]; [6]
  Area under the ΔCNR curve (AUC), liver vs muscle: 23.2±15.2
  ΔCNR at 15 minutes post CM-101: 5.7±4.2
[1]; sham rats, n=11, 1.5 T
  Change in liver R1 relaxation rate (ΔR1) 30 minutes post CM-101 injection: 0.15 ± 0.14 s⁻¹
Gd elimination route
  Gd recovered found in the feces: 0.8%
  Gd recovered found in the urine: 99.2%
[2]
  Gd blood plasma clearance half-life t1/2: 6.8 ± 2.4 min
[3]; rat tissues
  Fold drop of tissue Gd levels from 24-hours to 14 days: about 10 fold
[3]; rat, all tissues, 24 hours after CM-101 injection
  Tissue Gd levels at 24-hours (upper bound over all tissues): < 3.9±0.6 %ID/g
[3]; rat, bone, 24 hours after 10 μmol/kg i.v., ICP-MS, n=7
  Gd (% ID/g) @ 24-hours, Bone: 0.07±0.02 % ID/g
[3]; rat, bone, 14 days after 10 μmol/kg i.v., ICP-MS, n=8
  Gd (% ID/g) @ 14-days, Bone: 0.01 % ID/g
[3]; rat, kidney, 14 days after 10 μmol/kg i.v., ICP-MS, n=8
  Gd (% ID/g) @ 14-days, Kidney: 0.33±0.12 % ID/g
[4]; CCl4 treated mice (10 weeks), n=8, 10 μmol/kg i.v.
  Area under the ΔCNR curve (AUC), liver vs muscle: 601±150
[4]; CCl4 treated mice, n=8, 10 μmol/kg i.v.
  ΔCNR at 10 minutes post CM-101: 18.3±6.5
[4]; [7]
  Area under the ΔCNR curve (AUC), liver vs muscle: 163±54
  ΔCNR at 10 minutes post CM-101: 5.2±1.0
[5]; 60 – 120 minutes post injection
  Intact CM-101 as % of circulating Gd in plasma: about 50%
[5]; 3 minutes post injection
  Intact CM-101 as % of circulating Gd in plasma: 97%
[5]; 15 minutes post injection
  Intact CM-101 as % of circulating Gd in plasma: 77%
